Measured values taken from publication PMC3049929 (Journal of medicinal chemistry, 2008).

Columns and labels:
[1] = system: P. falciparum 3D7 (chloroquine-sensitive); assay type: cell-based; details: Plasmodium falciparum, 3D7, Erythrocyte, 48 h, read-out: ED50 (nM) 3D7
In short: (§1)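 Parasites cultured in type A+ human erythrocytes (2% hematocrit) in RPMI-1640 with 20% heat-inactivated type A+ human plasma, under 5% CO2/5% O2/90% N2. Test compound in DMSO added to culture at 0.5% parasitemia and 0.5% hematocrit. Incubated 37 °C for 48 h, then [8-3H]hypoxanthine (0.3 µCi) added for a further 24 h. Cells harvested to filter mats and counted by β-scintillation. Uninfected-erythrocyte background subtracted; DMSO-only wells taken as 100% growth. ED50 from linear regression of incorporation vs concentration.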

[2] = system: P. falciparum K1 (chloroquine-resistant, pyrimethamine-resistant); assay type: cell-based; details: Plasmodium falciparum, K1, Erythrocyte, 48 h, read-out: ED50 (nM) K1
In short: as §1

[3] = molecular target: PfPFT (P. falciparum protein farnesyltransferase) (Plasmodium falciparum, UniProt Q5EI73+Q5EI74); experiment: PfPFT [3H] scintillation proximity assay; assay type: biochemical; details: for inhibition at 0.05 µM: read-out: Inhibition of PfFTase (%) 50 nM; for Inhibition of PfFTase (%) 50 nM: 50 nM inhibitor concentration

## Cc1ccccc1CN([C@H]1CCC[C@@H]1N(Cc1cncn1C)c1ccc(C#N)cc1)S(=O)(=O)c1cn(C)cn1 (racemic) [7b, (±)-[N-(2-Methylbenzyl)-N-{trans-2-[(4-cyanophenyl)(3-methyl-3H-imidazol-4-ylmethyl)amino]cyclopentyl}]-1-methyl-1H-imidazole-4-sulfonamide]
[1]
  IC50: 3000 nM
[2]
  IC50: 3200 nM

## Cn1cnc(S(=O)(=O)N(Cc2ccsc2)[C@H]2CCC[C@@H]2N(Cc2cncn2C)c2ccc(C#N)cc2)c1 (racemic) [7c, (±)-[N-(Thiophen-3-ylmethyl)-N-{trans-2-[(4-cyanophenyl)(3-methyl-3H-imidazol-4-ylmethyl)amino]cyclopentyl}]-1-methyl-1H-imidazole-4-sulfonamide]
[1]
  IC50: 2700 nM
[2]
  IC50: 2700 nM

## Cn1cnc(S(=O)(=O)N(CC2CCN(c3ncccn3)CC2)[C@H]2CCC[C@@H]2N(Cc2cncn2C)c2ccc(C#N)cc2)c1 (racemic) [7e, (±)-[N-{N-(2-Pyrimidinyl)-piperidin-4-ylmethyl}-N-{trans-2-[(4-cyanophenyl)(3-methyl-3H-imidazol-4-ylmethyl)amino]cyclopentyl}]-1-methyl-1H-imidazole-4-sulfonamide]
[1]
  IC50: 2600 nM
[2]
  IC50: 750 nM

## Cn1cnc(S(=O)(=O)N(Cc2ccccc2)[C@H]2CC[C@@H](N(Cc3cncn3C)c3ccc(C#N)cc3)C2)c1 (racemic) [8a, (±)-[N-Benzyl-N-{cis-3-[(4-cyanophenyl)(3-methyl-3H-imidazol-4-ylmethyl)amino]cyclopentyl}]-1-methyl-1H-imidazole-4-sulfonamide]
[1]
  IC50: 700 nM
[2]
  IC50: 800 nM

## Cc1ccccc1CN([C@H]1CC[C@@H](N(Cc2cncn2C)c2ccc(C#N)cc2)C1)S(=O)(=O)c1cn(C)cn1 (racemic) [8b, (±)-[N-(2-Methylbenzyl)-N-{cis-3-[(4-cyanophenyl)(3-methyl-3H-imidazol-4-ylmethyl)amino]cyclopentyl}]-1-methyl-1H-imidazole-4-sulfonamide]
[1]
  IC50: 2400 nM
[2]
  IC50: 2600 nM

## Cn1cnc(S(=O)(=O)N(Cc2ccsc2)[C@H]2CC[C@@H](N(Cc3cncn3C)c3ccc(C#N)cc3)C2)c1 (racemic) [8c, (±)-[N-(Thiophen-3-ylmethyl)-N-{cis-3-[(4-cyanophenyl)(3-methyl-3H-imidazol-4-ylmethyl)amino]cyclopentyl}]-1-methyl-1H-imidazole-4-sulfonamide]
[1]
  IC50: 2400 nM
[2]
  IC50: 2500 nM

## Cn1cnc(S(=O)(=O)N(CC2CCN(c3ncccn3)CC2)[C@H]2CC[C@@H](N(Cc3cncn3C)c3ccc(C#N)cc3)C2)c1 (racemic) [8e, (±)-[N-{N-(2-Pyrimidinyl)-piperidin-4-ylmethyl}-N-{cis-3-[(4-cyanophenyl)(3-methyl-3H-imidazol-4-ylmethyl)amino]cyclopentyl}]-1-methyl-1H-imidazole-4-sulfonamide]
[1]
  IC50: 600 nM
[2]
  IC50: 720 nM

## Cc1ccccc1CN([C@@H]1CC[C@@H](N(Cc2cncn2C)c2ccc(C#N)cc2)C1)S(=O)(=O)c1cn(C)cn1 (racemic) [9b, (±)-[N-(2-Methylbenzyl)-N-{trans-3-[(4-cyanophenyl)(3-methyl-3H-imidazol-4-ylmethyl)amino]cyclopentyl}]-1-methyl-1H-imidazole-4-sulfonamide]
[1]
  IC50: 2400 nM
[2]
  IC50: 2200 nM

## Cn1cnc(S(=O)(=O)N(Cc2ccsc2)[C@@H]2CC[C@@H](N(Cc3cncn3C)c3ccc(C#N)cc3)C2)c1 (racemic) [9c, (±)-[N-(Thiophen-3-ylmethyl)-N-{trans-3-[(4-cyanophenyl)(3-methyl-3H-imidazol-4-ylmethyl)amino]cyclopentyl}]-1-methyl-1H-imidazole-4-sulfonamide]
[1]
  IC50: 1500 nM
[2]
  IC50: 1200 nM

## Cn1cnc(S(=O)(=O)N(CC2CCN(C(=O)OC(C)(C)C)CC2)[C@@H]2CC[C@@H](N(Cc3cncn3C)c3ccc(C#N)cc3)C2)c1 (racemic) [9d, (±)-[N-(N-tert-Butoxycarbonylpiperidin-4-ylmethyl)-N-{trans-3-[(4-cyanophenyl)(3-methyl-3H-imidazol-4-ylmethyl)amino]cyclopentyl}]-1-methyl-1H-imidazole-4-sulfonamide]
[1]
  IC50: 310 nM
[2]
  IC50: 80 nM

## Cn1cnc(S(=O)(=O)N(CC2CCN(c3ncccn3)CC2)[C@@H]2CC[C@@H](N(Cc3cncn3C)c3ccc(C#N)cc3)C2)c1 (racemic) [9e, (±)-[N-{N-(2-Pyrimidinyl)-piperidin-4-ylmethyl}-N-{trans-3-[(4-cyanophenyl)(3-methyl-3H-imidazol-4-ylmethyl)amino]cyclopentyl}]-1-methyl-1H-imidazole-4-sulfonamide]
[1]
  IC50: 2600 nM
[2]
  IC50: 1500 nM

## Cc1ccccc1CN(CCCN(Cc1cncn1C)c1ccc(C#N)cc1)S(=O)(=O)c1cn(C)cn1 [2b, [N-(2-Methylbenzyl)-N-3-{(4-cyanophenyl)(3-methyl-3H-imidazol-4-ylmethyl)amino}propyl]-1-methyl-1H-imidazole-4-sulfonamide]
[1]
  IC50: 2900 nM
[2]
  IC50: 2900 nM

## Cn1cnc(S(=O)(=O)N(CCCN(Cc2cncn2C)c2ccc(C#N)cc2)Cc2ccsc2)c1 [2c, [N-(Thiophen-3-ylmethyl)-N-3-{(4-cyanophenyl)(3-methyl-3H-imidazol-4-ylmethyl)amino}propyl]-1-methyl-1H-imidazole-4-sulfonamide]
[1]
  IC50: 2800 nM
[2]
  IC50: 2200 nM

## Cn1cnc(S(=O)(=O)N(CCCN(Cc2cncn2C)c2ccc(C#N)cc2)CC2CCN(C(=O)OC(C)(C)C)CC2)c1 [2d, [N-(N-tert-Butoxycarbonylpiperidin-4-ylmethyl)-N-3-{(4-cyanophenyl)(3-methyl-3H-imidazol-4-ylmethyl)amino}propyl]-1-methyl-1H-imidazole-4-sulfonamide]
[1]
  IC50: 330 nM
[2]
  IC50: 190 nM

## Cn1cnc(S(=O)(=O)N(Cc2ccccc2)CC(C)(C)N(Cc2cncn2C)c2ccc(C#N)cc2)c1 [3a, [N-Benzyl-N-{(4-cyanophenyl)(3-methyl-3H-imidazol-4-ylmethyl)amino}-2,2-dimethylethyl]-1-methyl-1H-imidazole-4-sulfonamide]
[1]
  IC50: 160 nM
[2]
  IC50: 55 nM

## Cc1ccccc1CN(CC(C)(C)N(Cc1cncn1C)c1ccc(C#N)cc1)S(=O)(=O)c1cn(C)cn1 [3b, [N-(2-Methylbenzyl)-N-{(4-cyanophenyl)(3-methyl-3H-imidazol-4-ylmethyl)amino}-2,2-dimethylethyl]-1-methyl-1H-imidazole-4-sulfonamide]
[1]
  IC50: 210 nM
[2]
  IC50: 75 nM

## Cn1cnc(S(=O)(=O)N(CC2CCN(C(=O)OC(C)(C)C)CC2)CC(C)(C)N(Cc2cncn2C)c2ccc(C#N)cc2)c1 [3d, [N-(N-tert-Butoxycarbonylpiperidin-4-ylmethyl)-N-{(4-cyanophenyl)(3-methyl-3H-imidazol-4-ylmethyl)amino}-2,2-dimethylethyl]-1-methyl-1H-imidazole-4-sulfonamide]
[1]
  IC50: 400 nM
[2]
  IC50: 250 nM

## Cn1cnc(S(=O)(=O)N(CC2CCN(c3ncccn3)CC2)CC(C)(C)N(Cc2cncn2C)c2ccc(C#N)cc2)c1 [3e, [N-{N-(2-Pyrimidinyl)-piperidin-4-ylmethyl}-N-{(4-cyanophenyl)(3-methyl-3H-imidazol-4-ylmethyl)amino}-2,2-dimethylethyl]-1-methyl-1H-imidazole-4-sulfonamide]
[1]
  IC50: 180 nM
[2]
  IC50: 75 nM

## Cn1cnc(S(=O)(=O)N(CC(=O)N(Cc2cncn2C)c2ccc(C#N)cc2)Cc2ccccc2)c1 [4a, 2-[Benzyl(1-methyl-1H-imidazole-4-sulfonyl)amino]-N-(4-cyanophenyl)-N-(3-methyl-3H-imidazol-4-ylmethyl)acetamide]
[3]
  inhibition at 0.05 µM: 0%

## Cn1cnc(S(=O)(=O)N(CC(=O)N(Cc2cncn2C)c2ccc(C#N)cc2)CC2CCN(C(=O)OC(C)(C)C)CC2)c1 [4d, 2-[(N-tert-Butoxycarbonylpiperidin-4-ylmethyl)(1-methyl-1H-imidazole-4-sulfonyl)amino]-N-(4-cyanophenyl)-N-(3-methyl-3H-imidazol-4-ylmethyl)acetamide]
[3]
  inhibition at 0.05 µM: 0%

## Cn1cnc(S(=O)(=O)N(CCC(=O)N(Cc2cncn2C)c2ccc(C#N)cc2)Cc2ccccc2)c1 [5a, 3-[Benzyl-(1-methyl-1H-imidazole-4-sulfonyl)amino]-N-(4-cyanophenyl)-N-(3-methyl-3H-imidazol-4-ylmethyl)propanamide]
[3]
  inhibition at 0.05 µM: 0%

## Cn1cnc(S(=O)(=O)N(CCC(=O)N(Cc2cncn2C)c2ccc(C#N)cc2)CC2CCN(C(=O)OC(C)(C)C)CC2)c1 [5d, 3-[(N-tert-Butoxycarbonylpiperidin-4-ylmethyl)(1-methyl-1H-imidazole-4-sulfonyl)amino]-N-(4-cyanophenyl)-N-(3-methyl-3H-imidazol-4-ylmethyl)propanamide]
[3]
  inhibition at 0.05 µM: 0%

## Cn1cnc(S(=O)(=O)N(CC2CCN(C(=O)OC(C)(C)C)CC2)[C@H]2CC[C@@H](N(Cc3cncn3C)c3ccc(C#N)cc3)CC2)c1 [10d, (±)-[N-(N-tert-Butoxycarbonylpiperidin-4-ylmethyl)-N-{cis-4-[(4-cyanophenyl)(3-methyl-3H-imidazol-4-ylmethyl)amino]cyclohexyl}]-1-methyl-1H-imidazole-4-sulfonamide]
[3]
  Inhibition of PfFTase (%) 50 nM: no inhibitory activity
  inhibition at 0.05 µM: 0%
[2]
  IC50: 650 nM

## Cn1cnc(S(=O)(=O)N(CC2CCN(C(=O)OC(C)(C)C)CC2)[C@H]2CC[C@H](N(Cc3cncn3C)c3ccc(C#N)cc3)CC2)c1 [11d, (±)-[N-(N-tert-Butoxycarbonylpiperidin-4-ylmethyl)-N-{trans-4-[(4-cyanophenyl)(3-methyl-3H-imidazol-4-ylmethyl)amino]cyclohexyl}]-1-methyl-1H-imidazole-4-sulfonamide]
[3]
  Inhibition of PfFTase (%) 50 nM: no inhibitory activity
  inhibition at 0.05 µM: 0%
[2]
  IC50: 1200 nM
